Bioassay records as filed in PubChem.
Runt-SMMHC FRET: blocks binding of human RUNX1 Runt domain to CBFb-SMMHC. Cerulean-Runt/Venus-CBFb-SMMHC FRET ratio 530/480, 1 h. inhibition, % at 20 µM. 0.74% of 220,000 active;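 active means mean inhibition across duplicate retests at 20 µM reaching about 50%, limit read from the data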;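 further: 0% = DMSO wells and 100% = wells with excess untagged CBFb-SMMHC; inhibitors lower the FRET ratio by blocking Runt binding to CBFb-SMMHC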
Wee1 stabilizer: inhibitors of human Wee1 degradation; HeLa Luc-Wee1K328M stability, luciferase luminescence; 100% = proteasome inhibitor MG132 effect; P30291; 1.2% of 220,000 active; reporter increase, % at 5 µM;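 active means activation above the mean of all tested compounds plus 3 SD, set per screening run, cut at about 8.8% in these data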;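 further: cells exposed to compound for 20 h before luminescence read; 0% = DMSO alone and 100% = MG132 at 30 µM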
RanGTP-Impb inh: inhibitors of RanGTP-importin-beta interaction, primary screen, biochemical, FRET, CFP-Ran, YFP-importin-beta, homogeneous. inhibition, % (concentration not given with the values). cell-free CFP-Ran/YFP-importin-beta FRET ratio. 1.1% of 300,000 active. AID 2216;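 active means more than half of the replicate wells show a fall in the fluorescence ratio signal beyond about 16%, limit read from the data, passing the limit was not always enough; inconclusive means exactly half of the replicate wells pass the set limit; inactive means fewer than half of replicates pass the limit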;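 further: 0% = DMSO wells and 100% = Ran loaded with GDP instead of GTP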
Efa HMGR inh: E. faecalis class II HMG-CoA reductase inhibition. AID 1066. 0.41% of 190,000 active. purified E. faecalis HMGR, NADPH absorbance 340 nm kinetic. inhibition, % at 10 µM;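 active means inhibition above a set limit, the median over all tested compounds plus 3 SD, cut at about 9.5% in these data; inconclusive means no clear call, values can overlap the other calls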;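 further: enzyme runs in reverse so mevalonate oxidation gives rising NADPH absorbance; 0% = complete reaction with DMSO and 100% = background rate lacking mevalonate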
Runt-CBFb FRET: inhibitors of human RUNX1 Runt domain binding to CBFb; Q01196+Q13951; AID 1496; inhibition, % at 20 µM; 0.46% of 220,000 active; Cerulean-Runt/Venus-CBFb FRET ratio 530/480, 1 h;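 active means inhibition over about 50% at 20 µM in the single-dose screen, limit read from the data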;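 further: 0% = DMSO wells and 100% = excess unlabeled CBFb competitor control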
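Assay system: Cerulean-Runt domain fusion protein, energy donor; Signal: fluorescence energy transfer, 422 nm excitation, 530/480 nm emission; Timing: 1 h compound exposure, room temperature; Control set: unlabeled CBFb; Medium: Tris buffer pH 7.5 with salts and BSA; Compound: single test concentration of 20 µM, 1% DMSO final; Probe or stimulus: Venus-CBFb 100 nM.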
PHOSPHO1 inh: inhibitors of human PHOSPHO1 phosphatase | inhibition, % at 13.3 µM | recombinant PHOSPHO1, absorbance phosphatase assay | AID 1565 | 1.1% of 290,000 active; in the data active means inhibition above about 60%
Target sequence (Q8TCT1 whole entry, looked up): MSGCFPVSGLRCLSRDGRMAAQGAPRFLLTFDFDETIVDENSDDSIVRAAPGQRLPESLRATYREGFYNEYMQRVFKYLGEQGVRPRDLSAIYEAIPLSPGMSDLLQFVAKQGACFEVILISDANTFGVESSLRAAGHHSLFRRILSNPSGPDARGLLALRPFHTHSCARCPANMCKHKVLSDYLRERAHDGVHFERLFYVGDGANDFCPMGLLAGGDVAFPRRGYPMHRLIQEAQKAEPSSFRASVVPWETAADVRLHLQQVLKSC
* = called active by the depositor; ? = inconclusive; nt = not tested or not shown. Rows were chosen to be rich in hits. Some 3.4% of all compounds tested hit in one or more screens of this group.

SMILES	Runt-SMMHC FRET	Wee1 stabilizer	RanGTP-Impb inh	Efa HMGR inh	Runt-CBFb FRET	PHOSPHO1 inh
O=C(COc1coc(CN2CCN(c3ccccc3)CC2)cc1=O)Nc1ccc(F)cc1	nt	nt	2.2	nt	nt	nt
COC1(c2ccccc2)NC(=S)NN=C1c1ccccc1 (centres undefined)	5.3	-1.4	0.5	0.1	12.6	75.2*
O=C(Nc1cccnc1)c1cccc(S(=O)(=O)N2CCCCC2)c1	1.2	-1.0	4.6	12.5*	-1.2	40.8
COc1ccc(NS(=O)(=O)c2ccc(C)c(C(=O)N3CCC3)c2)cc1	nt	nt	-2.2	nt	nt	nt
Cc1cccc(-c2cc3nc(-c4ccccc4)cc(=O)n3[nH]2)c1	nt	nt	-1.3	nt	nt	24.8
Cc1cc(C)nc(N(C#N)Cc2cccc(Cl)c2)n1	-1.1	1.4	50.6*	-0.8	0.4	36.7
Cc1nn(Cc2ccccc2)c(C)c1NC(=O)c1cc2nc(-c3ccco3)cc(C(F)(F)F)n2n1	10.8	4.0	2.7	0.6	0.9	1.0
COc1cc(S(=O)(=O)N2CCC(c3nc4ccccc4s3)CC2)ccc1S(=O)(=O)NC1CCCC1	2.5	0.6	0.8	13.9*	-2.8	-3.3
CCC(C)[C@H](NC(=O)[C@@H]1CSC2c3ccccc3C(=O)N21)C(=O)N1CCCCC1 (some centres undefined)	nt	nt	2.7	nt	nt	64.9*
C=C(C)Cn1c(CCn2c3ccccc3c3ccccc32)n[nH]c1=S	1.7	-3.3	9.1	-3.4	10.3	-12.0
O=C(CN1C(=O)C2CCCCC2C1=O)Nc1nc(-c2ccccn2)cs1 (centres undefined)	3.1	0.4	5.7	-3.1	11.2	70.9*
O=C(c1cccc(S(=O)(=O)N2CCCC2)c1)N1CCN(c2ccccc2F)CC1	-0.4	-0.7	3.1	-2.9	2.9	10.9
CC1(C)CC(=O)C2=C(C1)OC(N)=C(C#N)C2c1ccccc1[N+](=O)[O-] (centres undefined)	91.1*	5.6	61.3*	-4.3	85.5*	44.9
CN1CCc2c(sc(/N=C/c3cccs3)c2C(N)=O)C1	65.0*	1.7	?	-1.7	80.6*	15.2
CCN(CC)c1ccc(NC(=O)c2ccccc2F)cc1	6.8	9.2*	-0.3	-4.0	11.2	62.5*
CN(c1ccc(C(=O)NCc2ccccn2)cc1)S(=O)(=O)c1ccc(Cl)cc1	nt	nt	2.8	nt	nt	61.0*
COc1cc(C)nc(Oc2ccc(OCCOc3ccccc3)nn2)n1	nt	-0.1	1.6	18.9*	nt	1.2
CCN(CC)c1nc(=S)nc(NC(C)(C)C)[nH]1	-7.9	-0.5	3.4	-4.1	-2.9	17.6
CCCCN(C(=O)c1cccc(S(=O)(=O)N2CC(C)OC(C)C2)c1)c1c(N)n(CC(C)C)c(=O)[nH]c1=O (centres undefined)	nt	nt	5.5	nt	nt	23.8
O=C(CSc1nnc(CNC(=O)c2ccc(F)cc2)o1)Nc1nccs1	nt	nt	6.0	nt	nt	52.8
Cc1nc2ccc(N=NC3=C(O)CC(C)(C)CC3=O)cc2s1	-11.4	1.1	-7.1	-4.7	-7.1	-1.5
COCCNC(=S)Nc1ccc(Cl)c(Cl)c1	-2.6	-1.9	-5.3	4.2	0.8	64.3*
Cc1ccccc1C(=O)N=c1c(C#N)cc2c(=O)n3cccc(C)c3nc2n1Cc1ccco1	57.8*	-2.9	110.3*	-0.5	124.0*	-0.5
Cc1sc2ncn(Cc3ccccc3F)c(=O)c2c1C	1.9	4.3	0.3	-5.0	-2.6	23.0
COc1ccc(S(=O)(=O)NN=C2CCCCC2)cc1	-1.5	0.3	nt	0.9	-0.2	74.3*
SMILES	Runt-SMMHC FRET	Wee1 stabilizer	RanGTP-Impb inh	Efa HMGR inh	Runt-CBFb FRET	PHOSPHO1 inh
Cc1ccnc(NC(=O)C2CCN(S(=O)(=O)c3ccc(Cl)c(C(F)(F)F)c3)CC2)c1	nt	nt	-0.5	nt	nt	nt
O=S(=O)(c1cccs1)N1CCN(c2ccccc2)CC1	nt	nt	0.2	nt	nt	18.4
O=C/C(=C\Nc1ccc(S(=O)(=O)CCO)cc1)c1nc2cc(Cl)ccc2o1	-6.3	2.6	21.6*	-1.7	-3.5	-21.4
O=C(Nc1ccc(F)cc1F)N1CCN(C/C=C/c2ccccc2)CC1	3.1	1.3	-1.6	5.4	3.1	-1.3
COc1cc(NC(=O)C2=C(C)OCCS2)c(Cl)cc1C(=O)NCCN(C)C	nt	nt	0.4	nt	nt	1.1
CC(OC(=O)c1cccc(O)c1)C(=O)N(C)Cc1ccccc1 (centres undefined)	nt	nt	7.0	nt	nt	nt
Cc1ccc(C(=O)N(CC(C)C)c2c(N)n(Cc3ccccc3)c(=O)[nH]c2=O)o1	nt	nt	6.3	nt	nt	nt
C=C(C)Cc1c(C)c(C#N)c2nc3ccccc3n2c1NCCCN(C)C	26.1	0.5	38.1*	nt	17.3	8.3
Cc1cccc(OCC(=O)Nc2ccc(CN3CCOCC3)cc2)c1C	nt	nt	?	nt	nt	-12.4
O=C(NCCN1CCN(c2ccccc2)CC1)c1ccc2c(c1)[nH]c(=S)n1c3ccccc3nc21	-11.7	-0.6	4.5	9.6*	-2.9	-4.6
COc1cc(/C=N/Nc2snc(SC)c2C#N)cc(OC)c1OC	3.0	-0.7	1.4	-4.5	8.4	3.9
Cc1ccc(CNC(=O)C2CCN(S(=O)(=O)N3CCCCC3)CC2)cc1	-0.7	2.0	-0.6	-2.8	-2.4	-7.7
Cc1cccc(Nc2nc(-c3ccc4c(c3)OCCO4)cs2)c1	6.5	4.1	3.2	-0.1	5.4	73.1*
CCOc1cccc(C2C(C(=O)c3ccc(C)o3)=C(O)C(=O)N2c2nccs2)c1 (centres undefined)	-12.5	-1.2	-1.0	2.1	0.1	71.1*
CCCCCn1c(N)c(C#N)c2nc3ccccc3nc21	63.4*	-5.2	44.4*	-6.6	84.9*	9.6
COc1ccc(CNC(=O)Cn2nc(C)n3cccc3c2=O)cc1	nt	nt	2.1	nt	nt	32.4
COc1nc2ccccc2nc1N1CCN(c2ccc(F)cc2)CC1	nt	nt	-2.3	nt	nt	43.7
CC(=O)Nc1ccc2nc(-c3cccn3C)[nH]c2c1	nt	nt	-1.3	nt	nt	28.7
CC(C)Cc1nnc(NC(=O)CN2C(=O)c3ccccc3C2=O)s1	3.7	0.4	2.8	1.3	11.6	-134.3
COc1ccc(C(=O)NC(=S)NNC(=O)Cc2cccs2)cc1	6.6	-2.5	-1.6	-3.3	-0.7	100.3*
CC(=O)C1=C(C)NC(SCC(N)=O)=C(C#N)C1C (centres undefined)	0.4	-0.5	5.2	-6.4	20.0	88.2*
CCc1cccc(NC(=O)c2ccc3c(=O)n4c(nc3c2)CCCCC4)c1	-0.4	-0.4	3.4	nt	-5.0	27.4
